# Experiments:
# Type in all cases: cell-based
# [1] = molecular target: T1, 5-hydroxytryptamine receptor 1A (Homo sapiens, UniProt P08908); experiment: Binding affinity towards human 5-hydroxytryptamine 1A receptor by the displacement of [3H]5-HT radioligand from the cloned receptor expressed in HeLa cells
# T1 sequence (P08908 whole entry): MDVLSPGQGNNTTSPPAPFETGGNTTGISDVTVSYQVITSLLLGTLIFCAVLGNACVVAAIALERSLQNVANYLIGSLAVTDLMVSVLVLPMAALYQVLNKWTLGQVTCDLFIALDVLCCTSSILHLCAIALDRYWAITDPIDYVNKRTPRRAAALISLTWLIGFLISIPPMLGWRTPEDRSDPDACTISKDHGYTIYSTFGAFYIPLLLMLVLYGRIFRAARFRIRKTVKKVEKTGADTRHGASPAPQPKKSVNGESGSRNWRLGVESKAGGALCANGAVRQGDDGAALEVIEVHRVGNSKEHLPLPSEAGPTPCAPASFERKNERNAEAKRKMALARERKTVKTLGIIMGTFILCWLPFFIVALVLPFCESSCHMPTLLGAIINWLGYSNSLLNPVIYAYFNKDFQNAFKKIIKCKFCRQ
# Procedure, shortened: (§1)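 Affinities are given as the geometric mean of 3–6 independent determinations; some values rest on only 2 determinations.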
# [2] = molecular target: 5-hydroxytryptamine receptor 7 (Homo sapiens, UniProt P34969); experiment: Binding affinity towards human 5-hydroxytryptamine 7 receptor by the displacement of [3H]-5-HT radioligand from the cloned receptor expressed in CHO cells
# 5-hydroxytryptamine receptor 7, sequence (P34969 whole entry): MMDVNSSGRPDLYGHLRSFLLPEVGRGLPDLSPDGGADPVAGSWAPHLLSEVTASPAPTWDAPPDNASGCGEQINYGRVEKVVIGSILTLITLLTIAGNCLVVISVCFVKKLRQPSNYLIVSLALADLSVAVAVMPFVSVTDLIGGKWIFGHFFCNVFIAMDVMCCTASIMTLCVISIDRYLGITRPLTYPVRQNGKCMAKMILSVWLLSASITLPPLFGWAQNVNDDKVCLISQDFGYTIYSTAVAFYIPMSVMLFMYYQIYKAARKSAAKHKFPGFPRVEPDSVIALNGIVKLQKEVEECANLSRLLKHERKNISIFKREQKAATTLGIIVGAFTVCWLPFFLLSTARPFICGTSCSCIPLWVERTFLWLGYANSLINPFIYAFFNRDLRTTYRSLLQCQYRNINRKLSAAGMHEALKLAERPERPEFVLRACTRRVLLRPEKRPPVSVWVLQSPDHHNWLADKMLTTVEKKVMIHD
# D(2) dopamine receptor = D(2) dopamine receptor (Homo sapiens, UniProt P14416); experiment: Binding affinity towards human dopamine receptor D2 by the displacement of [3H]spiperone radioligand from the cloned receptor expressed in CHO cells; procedure, shortened: as §1
# D(2) dopamine receptor, sequence (P14416 whole entry): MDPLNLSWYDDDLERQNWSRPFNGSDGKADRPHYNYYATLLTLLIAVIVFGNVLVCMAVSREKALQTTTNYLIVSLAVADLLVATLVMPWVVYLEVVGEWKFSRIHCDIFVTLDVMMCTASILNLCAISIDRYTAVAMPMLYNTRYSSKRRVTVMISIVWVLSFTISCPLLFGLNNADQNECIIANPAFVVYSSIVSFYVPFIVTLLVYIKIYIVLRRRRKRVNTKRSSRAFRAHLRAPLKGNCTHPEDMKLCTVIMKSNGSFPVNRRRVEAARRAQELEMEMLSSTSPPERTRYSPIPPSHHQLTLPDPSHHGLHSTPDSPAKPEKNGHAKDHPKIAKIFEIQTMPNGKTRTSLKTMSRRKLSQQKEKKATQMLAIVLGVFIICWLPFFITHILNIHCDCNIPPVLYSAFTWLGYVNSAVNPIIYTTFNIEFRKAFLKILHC
# [3] = molecular target: 5-hydroxytryptamine receptor 2A (Homo sapiens, UniProt P28223); experiment: Binding affinity towards human 5-hydroxytryptamine 2A receptor by the displacement of [3H]ketanserin radioligand from the cloned receptor expressed in CHO cells; procedure, shortened: as §1
# 5-hydroxytryptamine receptor 2A, sequence (P28223 whole entry): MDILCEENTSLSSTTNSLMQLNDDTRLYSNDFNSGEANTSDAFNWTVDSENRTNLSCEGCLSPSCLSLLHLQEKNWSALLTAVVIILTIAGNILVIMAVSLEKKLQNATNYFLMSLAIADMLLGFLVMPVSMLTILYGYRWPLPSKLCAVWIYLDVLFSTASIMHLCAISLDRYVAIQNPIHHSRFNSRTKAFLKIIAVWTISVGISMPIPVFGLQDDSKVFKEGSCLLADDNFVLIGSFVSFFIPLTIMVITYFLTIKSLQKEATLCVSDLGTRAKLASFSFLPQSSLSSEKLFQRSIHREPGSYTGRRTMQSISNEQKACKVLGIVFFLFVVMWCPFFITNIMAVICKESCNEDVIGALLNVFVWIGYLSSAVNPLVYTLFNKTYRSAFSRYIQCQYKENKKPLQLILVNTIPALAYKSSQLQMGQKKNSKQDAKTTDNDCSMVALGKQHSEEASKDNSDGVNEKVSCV
Ki [1],Ki [2],Ki (D(2) dopamine receptor),Ki [3],Compound
1200 nM,100 nM,,,CN(C)CCSc1ccnc(-c2ccccc2)c1
41 nM,7.2 nM,> 1000 nM,480 nM,CN(C)CCSc1cccc(C2(O)CCCCC2)n1
,3200 nM,,,CN(C)CCSc1ncc(-c2ccccc2)s1
830 nM,84 nM,> 1000 nM,1000 nM,CN(C)CCSc1nc2ccccc2s1
,170 nM,,,Cc1sc(SCCN(C)C)nc1-c1ccccc1
2200 nM,22 nM,> 1000 nM,1200 nM,CN(C)CCSc1nc(C(C)(C)C)cs1
210 nM,12 nM,> 1000 nM,640 nM,CN(C)CCSc1nc(-c2ccccc2)cs1
90 nM,27 nM,130 nM,> 200 nM,CN(C)CCSc1nc(-c2ccncc2)cs1
,> 4000 nM,,,CN(C)CCSc1nnc(-c2ccccc2)o1
8.7 nM,0.7 nM,1300 nM,230 nM,CN(C)CCSc1cccc(C2CCCCC2)n1
,,450 nM,,CN(C)CCSc1cccc(-c2ccccc2)n1
37 nM,4.1 nM,870 nM,270 nM,CN(C)CCSc1cccc(Br)n1
,6800 nM,,,CN(C)CCSc1nccs1
,1200 nM,,,CN(C)CCSc1n[nH]c(-c2ccccc2)n1

# — ChEMBL document CHEMBL1147426, “Thiazoles and thiopyridines: novel series of high affinity h5HT(7) ligands” (Bioorg Med Chem Lett, 2004)
